Sampled rows, rich in hits. Any-hit rate of the full collection: about 2.4%.
Jurkat NFkB inh = inhibitors of induced NF-kB luciferase reporter, primary screen, TCR NF-kB activation inhibitor project, cell-based, luminescence, uHTS; Jurkat, PMA/ionomycin-induced NF-kB luciferase reporter; inhibition, % at 4 µM; actives 0.53% (n = 330,000); in the data active means inhibition above about 50%
697 NFkB inh = inhibitors of PMA/ionomycin-induced NF-kB reporter, 697 cells, primary screen, B-cell NF-kB inhibitor project, cell-based, luminescence, uHTS. AID 435022, 2010. inhibition, % at 4 µM. actives 0.33% (n = 330,000). 697 B-cell NF-kB luciferase reporter, 16 h; in the data active means inhibition above about 35%
NR2E3 ag-1 = inhibitors of NR2E3-RetCOR corepressor binding, primary screen, NR2E3 agonist project, biochemical, TR-FRET, GST-NR2E3, biotin-RetCOR. inhibition of corepressor binding, % at 4.78 µM. Photoreceptor-specific nuclear receptor (Homo sapiens), Q9Y5X4. actives 0.12% (n = 320,000). 1536-well;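 active means percent inhibition above the cutoff of mean plus 3 SD of all tested compounds, set per screening campaign, cut at about 20% in these data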;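 further: 0% = DMSO wells and 100% = biotin wells as full block of FRET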
Target sequence (Q9Y5X4 whole entry, looked up): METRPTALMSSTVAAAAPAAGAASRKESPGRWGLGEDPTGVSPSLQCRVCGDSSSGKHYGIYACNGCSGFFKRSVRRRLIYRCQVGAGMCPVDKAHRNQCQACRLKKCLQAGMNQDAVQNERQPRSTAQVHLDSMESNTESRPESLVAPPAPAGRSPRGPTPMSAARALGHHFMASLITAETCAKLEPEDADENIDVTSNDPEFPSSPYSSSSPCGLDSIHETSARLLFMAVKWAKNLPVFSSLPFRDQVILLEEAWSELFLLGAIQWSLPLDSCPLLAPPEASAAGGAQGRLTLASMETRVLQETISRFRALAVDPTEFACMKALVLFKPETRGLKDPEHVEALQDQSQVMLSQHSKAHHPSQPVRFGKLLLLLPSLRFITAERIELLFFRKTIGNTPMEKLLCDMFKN
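System: GST-tagged NR2E3 plus biotinylated RetCOR corepressor; Buffer or medium: pH 7.5 Tris-based buffer; Probe or stimulus: RetCOR corepressor, biotinylated, 7 nM; Doses: compound at 4.8 µM, single dose; Schedule: 5 h incubation at 4 °C; Technique: time-resolved FRET; Evaluation: percent inhibition of TR-FRET ratio; Replication: one well per compound, singlicate testing.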
aDG glyco act = activators of alpha-DG glycosylation, primary screen, uHTS, Pro5-aDG cells, AlphaScreen; alpha-DG glycosylation AlphaScreen (IIH6); 0% Pro5, 100% B10-LARGE cell signal; actives 0.22% (n = 360,000); AID 624168, 2012; activation, % at 10 µM;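 active means activation of at least 8% versus controls, or a plate z-score of at least 8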;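 further: Pro5 are CHO cells carrying HIG-tagged alpha-DG that lacks glycosylation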
MPTP inh = mitochondrial permeability transition pore inhibitors, primary screen, biochemical, isolated mouse mitochondria, absorbance; Ca2+ swelling absorbance, 30 min; actives 1.4% (n = 360,000); inhibition, % at 10 µM;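 active means inhibition of 50% or more, scaled per plate between neutral and stimulator controls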;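 further: 0% = DMSO wells given calcium and 100% = 1 mM EGTA wells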
NR2E3 ag-2 = NR2E3 agonists in two-hybrid cells, primary screen, cell-based, luminescence, CHO-S, Gal4-NCOR/VP16-NR2E3; AID 602229, 2012; luciferase; inhibition of corepressor binding, % at 3.98 µM; Photoreceptor-specific nuclear receptor (Homo sapiens), Q9Y5X4; actives 0.35% (n = 360,000);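 active means inhibition above the mean of all tested compounds plus 3 SD, cut at about 70% in these data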;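 further: 0% = DMSO with NR2E3 transfected cells and 100% = cells lacking NR2E3 construct; higher means lower luciferase signal from less NR2E3 corepressor binding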
Jurkat NFkB conf = PMA/ionomycin-induced NF-kB reporter inhibitors, Jurkat retest, confirmation, T-cell NF-kB inhibitor project, cell-based, luminescence, single concentration; inhibition, % at 4 µM; shares compounds with Jurkat NFkB inh; Jurkat NF-kB luciferase, 16 h; actives 27% (n = 2,700);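 active means inhibition reaching about 45% at 4 µM in either replicate, limit read from the data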;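 further: plate controls were PMA/ionomycin stimulated DMSO wells for no effect and unstimulated DMSO wells for full effect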
Active calls of the source: *.

For O=C(c1cc(-c2ccncc2)nc2c(Cl)cccc12)N1CCN(c2ccccc2F)CC1 the results were Jurkat NFkB inh 60*, 697 NFkB inh 1, NR2E3 ag-1 3, aDG glyco act 0, MPTP inh -1, NR2E3 ag-2 -30 and Jurkat NFkB conf 36.
Cc1sc2nc(CSc3n[nH]c(N)n3)[nH]c(=O)c2c1C was read as Jurkat NFkB inh -4, 697 NFkB inh -10, NR2E3 ag-1 0, aDG glyco act 0, MPTP inh 0 and NR2E3 ag-2 1.
Screening Cc1ccc(CN=C(N)Nc2nc(C)cc(C)n2)cc1 returned Jurkat NFkB inh 73*, 697 NFkB inh -39, NR2E3 ag-1 0, aDG glyco act 1, MPTP inh 2, NR2E3 ag-2 3 and Jurkat NFkB conf 17.
O=C(N/N=C\c1c(O)ccc2ccccc12)c1cncc(Br)c1 was read as Jurkat NFkB inh 52*, 697 NFkB inh -8, NR2E3 ag-1 3, aDG glyco act 1, MPTP inh 34, NR2E3 ag-2 3 and Jurkat NFkB conf 79*.
C/C(=N\NC(=O)c1ccncc1)c1ccc(NC(=O)c2ccc(Cl)cc2)cc1 was read as Jurkat NFkB inh -152, 697 NFkB inh -165, NR2E3 ag-1 -1, aDG glyco act 0, MPTP inh -1, NR2E3 ag-2 -125 and Jurkat NFkB conf -92.
Screening CCOC(=O)COc1cccc2c(=O)n(CC(=O)NCc3ccccc3)ccc12 returned Jurkat NFkB inh 63*, 697 NFkB inh -6, NR2E3 ag-1 -3, aDG glyco act 0, MPTP inh 0, NR2E3 ag-2 -21 and Jurkat NFkB conf 50.
Screening CCN(CC)c1ccc(C=Nc2ccccc2C)c(O)c1 returned Jurkat NFkB inh 1, 697 NFkB inh -23, NR2E3 ag-1 2, aDG glyco act 0, MPTP inh 2 and NR2E3 ag-2 -13.
`Cc1csc(=O)n1CC(=O)OCC(=O)c1c(N)n(C)c(=O)n(C)c1=O` gave Jurkat NFkB inh 8, 697 NFkB inh 14, NR2E3 ag-1 -1, aDG glyco act 0, MPTP inh -1 and NR2E3 ag-2 -23.
`O=C(O)CSc1cccc[n+]1[O-]` gave Jurkat NFkB inh -1, 697 NFkB inh 15, NR2E3 ag-1 -2, aDG glyco act 0, MPTP inh 0 and NR2E3 ag-2 -33.
Screening CCC(C)(C)NC(=O)c1cc(C(=O)OC)cc([N+](=O)[O-])c1 returned Jurkat NFkB inh -5, 697 NFkB inh -12, NR2E3 ag-1 -1, aDG glyco act 0, MPTP inh 1 and NR2E3 ag-2 22.
For COc1ccc(NS(=O)(=O)c2cc(NC(=O)c3cnc(C)cn3)ccc2N2CCCC2)cc1 the results were Jurkat NFkB inh 16, 697 NFkB inh 7, NR2E3 ag-1 4, aDG glyco act 0, MPTP inh 1 and NR2E3 ag-2 -29.
`COc1ccc(Cc2c(-c3ccccc3)nc3ccc(Br)cn23)c(C)c1` gave aDG glyco act 0, MPTP inh 1 and NR2E3 ag-2 -67.
Screening Cc1ccc2cccc(OCC(=O)N(C)CC(=O)Nc3ccc(F)cc3)c2n1 returned Jurkat NFkB inh 19, 697 NFkB inh 11, NR2E3 ag-1 2, aDG glyco act 0, MPTP inh 1 and NR2E3 ag-2 14.
COc1ccc(S(=O)(=O)Nc2ccc(F)c(F)c2)cc1Cl was read as Jurkat NFkB inh -12, 697 NFkB inh -5, NR2E3 ag-1 2, aDG glyco act 0, MPTP inh 6 and NR2E3 ag-2 17.
Cc1ccc(NC(=O)c2nc[nH]c2C(=O)N(C)Cc2ccccc2)cc1 was read as Jurkat NFkB inh 0, 697 NFkB inh -6, NR2E3 ag-1 1, aDG glyco act 1, MPTP inh 0 and NR2E3 ag-2 -29.
O=C(NC1CCSc2ccccc21)c1c(F)cccc1Cl (stereo not given) was read as Jurkat NFkB inh 3, 697 NFkB inh -15, NR2E3 ag-1 1, aDG glyco act 0, MPTP inh 0 and NR2E3 ag-2 24.
O=C(COC(=O)c1cc[n+]([O-])cc1)Nc1ccc(Cl)cc1Cl was read as Jurkat NFkB inh 7, 697 NFkB inh 7, aDG glyco act 0, MPTP inh -1 and NR2E3 ag-2 -18.
Screening CC(=O)c1cccc(NC(=S)NC(=O)c2ccc(Br)cc2)c1 returned Jurkat NFkB inh 91*, 697 NFkB inh -109, NR2E3 ag-1 4, aDG glyco act 0, MPTP inh 2, NR2E3 ag-2 6 and Jurkat NFkB conf 18.
`COc1ccccc1NC(=O)COC(=O)Cn1cnc2c1c(=O)n(C)c(=O)n2C` gave Jurkat NFkB inh 60*, 697 NFkB inh -1, aDG glyco act 0, MPTP inh 0, NR2E3 ag-2 -3 and Jurkat NFkB conf 6.
`O=C(Sc1cccc2cccnc12)c1ccc(F)cc1` gave Jurkat NFkB inh 101*, 697 NFkB inh -151 and Jurkat NFkB conf 60*.
For Cc1nn(-c2ccccc2)c(C)c1/C=N/NC(=O)c1cc(-c2ccc(Br)s2)[nH]n1 the results were Jurkat NFkB inh 62*, 697 NFkB inh -19, NR2E3 ag-1 0, aDG glyco act 0, MPTP inh 4, NR2E3 ag-2 -2 and Jurkat NFkB conf 28.
Screening Fc1ccc(-c2cn3cc(C(F)(F)F)cc(Cl)c3n2)cc1 returned Jurkat NFkB inh -189, 697 NFkB inh -172, NR2E3 ag-1 -5, aDG glyco act 0, MPTP inh 22, NR2E3 ag-2 -159 and Jurkat NFkB conf -146.
For COc1ccc(-n2nc3cc(C)c(N)c(Br)c3n2)cc1 the results were Jurkat NFkB inh -199, 697 NFkB inh -164, NR2E3 ag-1 0, aDG glyco act 0, MPTP inh 2, NR2E3 ag-2 -171 and Jurkat NFkB conf -112.

Screening data (PubChem)
